One block for each molecule: values may come before it. Calls of active or inactive are those of the source. No cut-off for these calls is given here.
Experiments:
[1] = molecular target: T1, Protein cereblon/Induced myeloid leukemia cell differentiation protein Mcl-1 (Homo sapiens, UniProt Q07820+Q96SW2); test: Induction of CRBN-mediated Mcl-1 degradation in human HeLa cells assessed as relative abundance at 10 uM after 12 hrs by Western blot analysis (reference value: 1); format: cell-based
Target sequence in this assay (Q07820 whole entry, looked up): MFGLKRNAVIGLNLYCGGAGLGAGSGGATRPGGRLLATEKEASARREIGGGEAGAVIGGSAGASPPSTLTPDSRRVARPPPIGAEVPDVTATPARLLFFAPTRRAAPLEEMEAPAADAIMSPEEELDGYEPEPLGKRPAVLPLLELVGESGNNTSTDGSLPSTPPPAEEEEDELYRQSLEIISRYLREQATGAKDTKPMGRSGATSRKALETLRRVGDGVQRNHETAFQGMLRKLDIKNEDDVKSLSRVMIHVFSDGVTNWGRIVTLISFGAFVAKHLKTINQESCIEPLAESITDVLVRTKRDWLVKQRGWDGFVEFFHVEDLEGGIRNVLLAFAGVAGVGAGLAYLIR
Target sequence in this assay (Q96SW2 whole entry, looked up): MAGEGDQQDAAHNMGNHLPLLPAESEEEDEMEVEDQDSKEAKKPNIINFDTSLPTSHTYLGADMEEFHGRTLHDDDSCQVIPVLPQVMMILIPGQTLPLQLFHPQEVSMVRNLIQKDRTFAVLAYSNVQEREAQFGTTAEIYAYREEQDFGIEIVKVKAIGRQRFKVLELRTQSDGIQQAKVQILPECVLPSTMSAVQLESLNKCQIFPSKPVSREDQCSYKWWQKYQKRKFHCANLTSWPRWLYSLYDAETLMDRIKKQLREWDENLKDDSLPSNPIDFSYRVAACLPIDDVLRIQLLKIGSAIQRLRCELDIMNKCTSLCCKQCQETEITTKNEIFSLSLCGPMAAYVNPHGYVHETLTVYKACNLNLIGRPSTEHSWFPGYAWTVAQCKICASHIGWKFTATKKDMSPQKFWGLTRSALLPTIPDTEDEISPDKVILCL

[2] = molecular target: T1, Protein cereblon/Induced myeloid leukemia cell differentiation protein Mcl-1; test: Induction of CRBN-mediated Mcl-1 degradation in human HeLa cells assessed as relative abundance at 1 uM after 12 hrs by Western blot analysis (reference value: 1); format: cell-based
Target sequence in this assay (Q07820 whole entry, looked up): as the sequence (Q07820 whole entry, looked up) above
Target sequence in this assay (Q96SW2 whole entry, looked up): as the sequence (Q96SW2 whole entry, looked up) above

[3] = molecular target: T2, Protein cereblon/Apoptosis regulator Bcl-2 (Homo sapiens, UniProt P10415+Q96SW2); test: Induction of CRBN-mediated Bcl-2 degradation in human HeLa cells assessed as relative abundance at 10 uM after 12 hrs by Western blot analysis (reference value: 1); format: cell-based
[4] = molecular target: T2, Protein cereblon/Apoptosis regulator Bcl-2; test: Induction of CRBN-mediated Bcl-2 degradation in human HeLa cells assessed as relative abundance at 1 uM after 12 hrs by Western blot analysis (reference value: 1); format: cell-based
[5] = molecular target: T2, Protein cereblon/Apoptosis regulator Bcl-2; test: Induction of CRBN-mediated Bcl-2 degradation in human HeLa cells assessed as relative abundance at 3 uM after 12 hrs by Western blot analysis (reference value: 1); format: cell-based
[6] = molecular target: T2, Protein cereblon/Apoptosis regulator Bcl-2; test: Induction of CRBN-mediated Bcl-2 degradation in human HeLa cells assessed as relative abundance at 0.3 uM after 12 hrs by Western blot analysis (reference value: 1); format: cell-based
[7] = molecular target: T1, Protein cereblon/Induced myeloid leukemia cell differentiation protein Mcl-1; test: Induction of CRBN-mediated Mcl-1 degradation in human HeLa cells assessed as relative abundance at 0.1 uM after 12 hrs by Western blot analysis (reference value: 1); format: cell-based
Target sequence in this assay (Q07820 whole entry, looked up): as the sequence (Q07820 whole entry, looked up) above
Target sequence in this assay (Q96SW2 whole entry, looked up): as the sequence (Q96SW2 whole entry, looked up) above

[8] = molecular target: T2, Protein cereblon/Apoptosis regulator Bcl-2; test: Induction of CRBN-mediated Bcl-2 degradation in human HeLa cells assessed as relative abundance at 0.1 uM after 12 hrs by Western blot analysis (reference value: 1); format: cell-based
[9] = molecular target: T1, Protein cereblon/Induced myeloid leukemia cell differentiation protein Mcl-1; test: Induction of CRBN-mediated Mcl-1 degradation in human HeLa cells assessed as relative abundance at 0.3 uM after 12 hrs by Western blot analysis (reference value: 1); format: cell-based
Target sequence in this assay (Q07820 whole entry, looked up): as the sequence (Q07820 whole entry, looked up) above
Target sequence in this assay (Q96SW2 whole entry, looked up): as the sequence (Q96SW2 whole entry, looked up) above

[10] = molecular target: T1, Protein cereblon/Induced myeloid leukemia cell differentiation protein Mcl-1; test: Induction of CRBN-mediated Mcl-1 degradation in human HeLa cells assessed as relative abundance at 3 uM after 12 hrs by Western blot analysis (reference value: 1); format: cell-based
Target sequence in this assay (Q07820 whole entry, looked up): as the sequence (Q07820 whole entry, looked up) above
Target sequence in this assay (Q96SW2 whole entry, looked up): as the sequence (Q96SW2 whole entry, looked up) above

[11] = molecular target: T1, Protein cereblon/Induced myeloid leukemia cell differentiation protein Mcl-1; test: Induction of CRBN-mediated Mcl-1 degradation in human HeLa cells assessed as relative abundance at 10 uM measured at 2 hrs by Western blot analysis (reference value: 1); format: cell-based
Method in brief: (§1)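 HeLa cells in DMEM with 10% FBS, exposed to 10 µM compound over a 0–24 h time course. Mcl-1 and Bcl-2 detected by immunoblot (NP-40 lysis, BCA-equalized SDS-PAGE, PVDF, ECL) and quantified relative to DMSO control; mean ± s.d., n=3 independent samples.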
Target sequence in this assay (Q07820 whole entry, looked up): as the sequence (Q07820 whole entry, looked up) above
Target sequence in this assay (Q96SW2 whole entry, looked up): as the sequence (Q96SW2 whole entry, looked up) above

[12] = molecular target: T1, Protein cereblon/Induced myeloid leukemia cell differentiation protein Mcl-1; test: Induction of CRBN-mediated Mcl-1 degradation in human HeLa cells assessed as relative abundance at 10 uM measured at 4 hrs by Western blot analysis (reference value: 1); format: cell-based; method in brief: as §1
[13] = molecular target: T1, Protein cereblon/Induced myeloid leukemia cell differentiation protein Mcl-1; test: Induction of CRBN-mediated Mcl-1 degradation in human HeLa cells assessed as relative abundance at 10 uM measured at 8 hrs by Western blot analysis (reference value: 1); format: cell-based; method in brief: as §1
[14] = molecular target: T2, Protein cereblon/Apoptosis regulator Bcl-2; test: Induction of CRBN-mediated Bcl-2 degradation in human HeLa cells assessed as relative abundance at 10 uM measured at 20 hrs by Western blot analysis (reference value: 1); format: cell-based; method in brief: as §1
[15] = molecular target: T1, Protein cereblon/Induced myeloid leukemia cell differentiation protein Mcl-1; test: Induction of CRBN-mediated Mcl-1 degradation in human HeLa cells assessed as relative abundance at 10 uM measured at 16 hrs by Western blot analysis (reference value: 1); format: cell-based; method in brief: as §1
[16] = molecular target: T1, Protein cereblon/Induced myeloid leukemia cell differentiation protein Mcl-1; test: Induction of CRBN-mediated Mcl-1 degradation in human HeLa cells assessed as relative abundance at 10 uM measured at 20 hrs by Western blot analysis (reference value: 1); format: cell-based; method in brief: as §1
[17] = molecular target: T1, Protein cereblon/Induced myeloid leukemia cell differentiation protein Mcl-1; test: Induction of CRBN-mediated Mcl-1 degradation in human HeLa cells assessed as relative abundance at 10 uM measured at 24 hrs by Western blot analysis (reference value: 1); format: cell-based; method in brief: as §1
[18] = molecular target: T2, Protein cereblon/Apoptosis regulator Bcl-2; test: Induction of CRBN-mediated Bcl-2 degradation in human HeLa cells assessed as relative abundance at 10 uM measured at 2 hrs by Western blot analysis (reference value: 1); format: cell-based; method in brief: as §1
[19] = molecular target: T2, Protein cereblon/Apoptosis regulator Bcl-2; test: Induction of CRBN-mediated Bcl-2 degradation in human HeLa cells assessed as relative abundance at 10 uM measured at 4 hrs by Western blot analysis (reference value: 1); format: cell-based; method in brief: as §1
[20] = molecular target: T2, Protein cereblon/Apoptosis regulator Bcl-2; test: Induction of CRBN-mediated Bcl-2 degradation in human HeLa cells assessed as relative abundance at 10 uM measured at 8 hrs by Western blot analysis (reference value: 1); format: cell-based; method in brief: as §1
[21] = molecular target: T2, Protein cereblon/Apoptosis regulator Bcl-2; test: Induction of CRBN-mediated Bcl-2 degradation in human HeLa cells assessed as relative abundance at 10 uM measured at 16 hrs by Western blot analysis (reference value: 1); format: cell-based; method in brief: as §1
[22] = molecular target: T2, Protein cereblon/Apoptosis regulator Bcl-2; test: Induction of CRBN-mediated Bcl-2 degradation in human HeLa cells assessed as relative abundance at 10 uM measured at 24 hrs by Western blot analysis (reference value: 1); format: cell-based; method in brief: as §1
[23] = molecular target: T1, Protein cereblon/Induced myeloid leukemia cell differentiation protein Mcl-1; test: Induction of CRBN-mediated Mcl-1 degradation in human HeLa cells at 10 uM measured at 24 hrs by Western blot analysis relative to control; format: cell-based; method in brief: as §1
[24] = molecular target: T1, Protein cereblon/Induced myeloid leukemia cell differentiation protein Mcl-1; test: Induction of CRBN-mediated Mcl-1 degradation in human HeLa cells assessed as Mcl-1 removal activity measured at 12 hrs by Western blot analysis; format: cell-based
Target sequence in this assay (Q07820 whole entry): as the sequence (Q07820 whole entry, looked up) above
Target sequence in this assay (Q96SW2 whole entry): as the sequence (Q96SW2 whole entry, looked up) above

[25] = molecular target: T1, Protein cereblon/Induced myeloid leukemia cell differentiation protein Mcl-1; test: Induction of CRBN-mediated Mcl-1 degradation in human K562 cells incubated for 12 hrs by Western blot analysis; format: cell-based
Method in brief: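 K562 cells kept in RPMI1640 with 10% FBS at 37 °C, 5% CO2. After compound treatment, cells lysed in NP-40 buffer with protease inhibitors. Equal protein run on SDS-PAGE, then immunoblotted; protein levels quantified from the blots.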

[26] = molecular target: T1, Protein cereblon/Induced myeloid leukemia cell differentiation protein Mcl-1; test: Induction of CRBN-mediated Mcl-1 degradation in human HeLa cells by Western blot analysis; format: cell-based
Method in brief: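 HeLa cells (DMEM, 10% FBS, 37 °C, 5% CO2) treated 12 h with compound (10 µM, or 0–10 µM gradient; time course 0–24 h at 10 µM). Lysis in NP-40 buffer with protease inhibitors, equal protein loaded for SDS-PAGE and immunoblotting. Bands quantified relative to DMSO control. n=3 independent samples.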

NCI-H23 = test: Cytotoxicity against human H23 cells incubated for 24 hrs by CCK8 assay; format: functional, cell-based
Method in brief: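 H23 cells seeded at 4 × 10^4 per mL in RPMI with 10% FBS, L-glutamine and pen/strep. Treated 24 h at various concentrations or with DMSO vehicle (0.05%). Viability read by CCK8 and normalized against cell-free background and untreated cultures; mean ± s.e.m., n=3.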

T2 sequence (P10415 whole entry, looked up): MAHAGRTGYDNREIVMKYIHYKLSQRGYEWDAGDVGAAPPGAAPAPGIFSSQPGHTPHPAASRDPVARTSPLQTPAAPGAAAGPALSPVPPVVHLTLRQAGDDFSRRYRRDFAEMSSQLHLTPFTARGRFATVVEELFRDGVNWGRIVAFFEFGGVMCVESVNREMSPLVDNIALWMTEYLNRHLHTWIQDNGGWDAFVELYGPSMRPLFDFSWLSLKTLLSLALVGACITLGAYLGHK
T2 sequence (Q96SW2 whole entry, looked up): as the sequence (Q96SW2 whole entry, looked up) above

- fold change (FC) [1]: 0.6
- fold change (FC) [2]: 1.1
- fold change (FC) [3]: 1.1
- fold change (FC) [4]: 1.3
- fold change (FC) [5]: 1
- fold change (FC) [6]: 1.3
- fold change (FC) [7]: 1
- fold change (FC) [8]: 1.2
- fold change (FC) [9]: 1.1
- fold change (FC) [10]: 0.8
- fold change (FC) [11]: 1
- fold change (FC) [12]: 1
- fold change (FC) [13]: 0.9
- fold change (FC) [14]: 1.1
- fold change (FC) [15]: 0.5
- fold change (FC) [16]: 0.3
- fold change (FC) [17]: 0.2
- fold change (FC) [18]: 1.1
- fold change (FC) [19]: 1.2
- fold change (FC) [20]: 1.3
- fold change (FC) [21]: 1
- fold change (FC) [22]: 1.1
- Activity [23]: 80%
- DC50 [24]: 3.6 µM
- Activity [25]: Active
Structure (SMILES): N#CC1=C(NCCC(=O)O)c2ccc(Sc3ccc(Br)cc3)c3cccc(c23)C1=O

- Activity [26]: inactive
Structure (SMILES): CN1C(=O)CCC(N2C(=O)c3cccc(NCCCCCCNC(=O)CCCCC(=O)NCCN4C(=O)c5cccc6c(Sc7ccc(Br)cc7)ccc(c56)C4=O)c3C2=O)C1=O (configuration not stated)
- Activity (NCI-H23): Active
